Legend:
[1] = biological target: 3-phosphoinositide-dependent protein kinase 1 (Homo sapiens) (UniProt O15530); experiment: Percent residual activity, relative to control, of PDK1 at 1 uM concentration of inhibitor in presence of 20 uM ATP
Outline: (§1)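 It is expressed as percent of activity in control incubations without inhibitor, as the mean of duplicate determinations. The protocol follows earlier published panel methods.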

[2] = biological target: Glycogen synthase kinase-3 beta (Homo sapiens) (UniProt P49841); experiment: Percent residual activity, relative to control, of GSK3 beta at 1uM concentration of inhibitor in presence of 5uM ATP; outline: as §1
Glycogen synthase kinase-3 beta (Homo sapiens), sequence (P49841 whole entry, looked up): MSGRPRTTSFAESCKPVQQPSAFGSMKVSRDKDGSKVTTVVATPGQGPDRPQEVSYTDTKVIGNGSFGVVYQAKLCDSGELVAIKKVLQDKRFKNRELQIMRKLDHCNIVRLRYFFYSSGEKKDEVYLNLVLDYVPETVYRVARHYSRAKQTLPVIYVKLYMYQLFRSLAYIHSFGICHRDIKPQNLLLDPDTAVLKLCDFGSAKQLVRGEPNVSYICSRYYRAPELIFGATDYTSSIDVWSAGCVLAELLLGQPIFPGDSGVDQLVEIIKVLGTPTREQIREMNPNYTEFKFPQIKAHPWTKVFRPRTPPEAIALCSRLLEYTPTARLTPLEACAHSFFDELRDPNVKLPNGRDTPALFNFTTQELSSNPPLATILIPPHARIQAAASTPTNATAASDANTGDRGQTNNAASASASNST

[3] = biological target: Tyrosine-protein kinase CSK (Homo sapiens) (UniProt P41240); experiment: Percent residual activity, relative to control, of CSK at 1 uM concentration of inhibitor in presence of 20 uM ATP; outline: as §1
Tyrosine-protein kinase CSK (Homo sapiens), sequence (P41240 2-450 limits assumed): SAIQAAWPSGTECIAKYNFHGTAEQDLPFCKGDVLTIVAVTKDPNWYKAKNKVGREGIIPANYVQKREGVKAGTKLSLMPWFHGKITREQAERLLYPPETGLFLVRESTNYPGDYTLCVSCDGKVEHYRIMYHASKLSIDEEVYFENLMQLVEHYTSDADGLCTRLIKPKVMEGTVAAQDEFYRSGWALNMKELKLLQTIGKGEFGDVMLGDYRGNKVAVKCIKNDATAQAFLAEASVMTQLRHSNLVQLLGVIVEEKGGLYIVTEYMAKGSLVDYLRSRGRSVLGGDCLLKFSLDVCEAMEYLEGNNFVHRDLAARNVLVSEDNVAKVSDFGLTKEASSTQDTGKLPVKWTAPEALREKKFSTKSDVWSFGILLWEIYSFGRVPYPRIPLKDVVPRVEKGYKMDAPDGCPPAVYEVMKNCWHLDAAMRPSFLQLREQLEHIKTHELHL

[4] = biological target: Myosin light chain kinase, smooth muscle (Homo sapiens) (UniProt Q15746); experiment: Percent residual activity, relative to control, of smMLCK at 1uM concentration of inhibitor in presence of 50uM ATP
Outline: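 Methods followed an earlier description. Activity is given as percent residual activity relative to control incubations with the inhibitor omitted. Values are means of duplicate determinations.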

[5] = biological target: cAMP-dependent protein kinase catalytic subunit alpha (Homo sapiens, UniProt P17612); experiment: Inhibitory potency towards human cAPK C alpha in the presence of 100 uM ATP and 30 uM TAMRA-kemptide
Outline: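 cAPK catalytic subunit (about 1 nM) incubated at 30 °C with inhibitor at various concentrations in 50 mM Hepes pH 7.5, 10 mM Mg acetate, 0.2 mg/mL BSA, 30 µM TAMRA-kemptide; reaction started with 100 µM ATP. Stopped at fixed times by 20-fold dilution in 75 mM phosphoric acid, then normal-phase TLC with fluorescence imaging (532 nm excitation). IC50 determined.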

[6] = biological target: Serine/threonine-protein kinase N2 (Homo sapiens) (UniProt Q16513); experiment: Percent residual activity, relative to control, of PRK2 at 1 uM concentration of inhibitor in presence of 5 uM ATP; outline: as §1
[7] = biological target: Eukaryotic elongation factor 2 kinase (Homo sapiens) (UniProt O00418); experiment: Percent residual activity, relative to control, of EF2K at 1 uM concentration of inhibitor in presence of 5 uM ATP; outline: as §1
[8] = biological target: MAP/microtubule affinity-regulating kinase 3 (Homo sapiens) (UniProt P27448); experiment: Percent residual activity, relative to control, of MARK3 at 1uM concentration of inhibitor in presence of 5uM ATP; outline: as §1
MAP/microtubule affinity-regulating kinase 3 (Homo sapiens), sequence (P27448 whole entry, looked up): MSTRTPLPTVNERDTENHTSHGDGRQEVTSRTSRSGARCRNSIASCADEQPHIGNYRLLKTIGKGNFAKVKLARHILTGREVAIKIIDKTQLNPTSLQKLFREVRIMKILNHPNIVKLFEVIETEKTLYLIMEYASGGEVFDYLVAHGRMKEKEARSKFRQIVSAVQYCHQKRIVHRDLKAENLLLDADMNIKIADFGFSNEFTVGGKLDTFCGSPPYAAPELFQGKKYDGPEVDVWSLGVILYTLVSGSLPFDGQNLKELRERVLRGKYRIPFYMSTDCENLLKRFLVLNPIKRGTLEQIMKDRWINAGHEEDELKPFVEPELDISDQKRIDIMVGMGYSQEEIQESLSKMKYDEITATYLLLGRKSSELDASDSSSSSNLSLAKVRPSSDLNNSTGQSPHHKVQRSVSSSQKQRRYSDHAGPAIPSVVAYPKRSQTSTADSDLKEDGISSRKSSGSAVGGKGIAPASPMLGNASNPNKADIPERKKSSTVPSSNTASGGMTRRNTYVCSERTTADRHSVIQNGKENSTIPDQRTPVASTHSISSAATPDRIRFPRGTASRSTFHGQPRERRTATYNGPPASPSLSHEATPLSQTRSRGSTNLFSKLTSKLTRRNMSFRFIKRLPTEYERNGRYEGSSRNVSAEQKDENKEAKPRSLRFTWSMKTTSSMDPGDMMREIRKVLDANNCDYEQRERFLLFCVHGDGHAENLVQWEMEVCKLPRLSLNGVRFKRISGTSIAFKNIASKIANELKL

[9] = biological target: MAP kinase-interacting serine/threonine-protein kinase 2 (Homo sapiens) (UniProt Q9HBH9); experiment: Percent residual activity, relative to control, of MNK2 at 1 uM concentration of inhibitor in presence of 50 uM ATP; outline: as §1
MAP kinase-interacting serine/threonine-protein kinase 2 (Homo sapiens), sequence (Q9HBH9 whole entry, looked up): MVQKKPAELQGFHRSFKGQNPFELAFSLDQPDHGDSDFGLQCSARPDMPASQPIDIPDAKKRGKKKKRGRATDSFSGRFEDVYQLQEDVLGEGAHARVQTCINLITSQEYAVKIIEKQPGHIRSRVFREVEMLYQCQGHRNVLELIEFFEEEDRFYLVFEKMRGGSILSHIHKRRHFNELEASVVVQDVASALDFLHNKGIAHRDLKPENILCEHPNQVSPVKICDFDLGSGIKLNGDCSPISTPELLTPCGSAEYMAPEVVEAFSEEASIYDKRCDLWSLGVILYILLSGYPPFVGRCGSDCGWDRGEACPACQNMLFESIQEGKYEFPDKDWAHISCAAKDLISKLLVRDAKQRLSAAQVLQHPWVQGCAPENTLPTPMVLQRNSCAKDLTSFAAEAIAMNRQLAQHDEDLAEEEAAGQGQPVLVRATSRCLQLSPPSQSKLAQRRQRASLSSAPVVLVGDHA

[10] = biological target: Tyrosine-protein kinase Lck (Homo sapiens) (UniProt P06239); experiment: Percent residual activity, relative to control, of Lck at 1uM concentration of inhibitor in presence of 50uM ATP; outline: as §1
[11] = biological target: Serine/threonine-protein kinase PLK1 (Homo sapiens) (UniProt P53350); experiment: Percent residual activity, relative to control, of PLK1 at 1 uM concentration of inhibitor in presence of 5 uM ATP; outline: as §1
Serine/threonine-protein kinase PLK1 (Homo sapiens), sequence (P53350 whole entry): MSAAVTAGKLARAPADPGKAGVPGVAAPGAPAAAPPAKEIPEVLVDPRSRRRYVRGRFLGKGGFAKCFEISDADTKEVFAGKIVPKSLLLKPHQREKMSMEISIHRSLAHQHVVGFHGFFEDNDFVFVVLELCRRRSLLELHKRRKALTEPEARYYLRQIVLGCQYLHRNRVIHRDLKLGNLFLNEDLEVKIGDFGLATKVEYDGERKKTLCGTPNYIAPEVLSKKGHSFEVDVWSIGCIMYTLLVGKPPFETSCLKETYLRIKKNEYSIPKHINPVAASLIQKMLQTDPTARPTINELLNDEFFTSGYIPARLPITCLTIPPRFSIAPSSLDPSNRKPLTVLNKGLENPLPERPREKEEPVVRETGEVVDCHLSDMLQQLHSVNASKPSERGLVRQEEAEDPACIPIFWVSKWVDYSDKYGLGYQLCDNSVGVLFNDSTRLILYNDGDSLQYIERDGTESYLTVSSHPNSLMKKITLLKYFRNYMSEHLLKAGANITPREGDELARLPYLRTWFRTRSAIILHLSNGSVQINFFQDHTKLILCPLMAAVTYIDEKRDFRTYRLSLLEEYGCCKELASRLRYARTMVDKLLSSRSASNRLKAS

[12] = biological target: Mitogen-activated protein kinase 11 (Homo sapiens) (UniProt Q15759); experiment: Percent residual activity, relative to control, of SAPK2b/p38ss2 at 1 uM concentration of inhibitor in presence of 20 uM ATP; outline: as §1
[13] = biological target: Serine/threonine-protein kinase Chk2 (Homo sapiens) (UniProt O96017); experiment: Percent residual activity, relative to control, of CHK2 at 1uM concentration of inhibitor in presence of 20uM ATP; outline: as §1
[14] = biological target: Serine/threonine-protein kinase pim-2 (Homo sapiens) (UniProt Q9P1W9); experiment: Percent residual activity, relative to control, of PIM2 at 1uM concentration of inhibitor in presence of 5uM ATP; outline: as §1
[15] = biological target: Dual specificity mitogen-activated protein kinase kinase 1 (Homo sapiens) (UniProt Q02750); experiment: Percent residual activity, relative to control, of MKK1 at 1 uM concentration of inhibitor in presence of 5 uM ATP; outline: as §1
[16] = biological target: Ribosomal protein S6 kinase (P70S6K) (Homo sapiens) (UniProt Q9UBS0+P23443); experiment: Percent residual activity, relative to control, of P70S6K at 1 uM concentration of inhibitor in presence of 20 uM ATP; format: protein-complex assay; outline: as §1
[17] = biological target: RAC-alpha serine/threonine-protein kinase (Homo sapiens) (UniProt P31749); experiment: Percent residual activity, relative to control, of PKB alpha (no ph) at 1 uM concentration of inhibitor in presence of 5 uM ATP; outline: as §1
RAC-alpha serine/threonine-protein kinase (Homo sapiens), sequence (P31749 whole entry): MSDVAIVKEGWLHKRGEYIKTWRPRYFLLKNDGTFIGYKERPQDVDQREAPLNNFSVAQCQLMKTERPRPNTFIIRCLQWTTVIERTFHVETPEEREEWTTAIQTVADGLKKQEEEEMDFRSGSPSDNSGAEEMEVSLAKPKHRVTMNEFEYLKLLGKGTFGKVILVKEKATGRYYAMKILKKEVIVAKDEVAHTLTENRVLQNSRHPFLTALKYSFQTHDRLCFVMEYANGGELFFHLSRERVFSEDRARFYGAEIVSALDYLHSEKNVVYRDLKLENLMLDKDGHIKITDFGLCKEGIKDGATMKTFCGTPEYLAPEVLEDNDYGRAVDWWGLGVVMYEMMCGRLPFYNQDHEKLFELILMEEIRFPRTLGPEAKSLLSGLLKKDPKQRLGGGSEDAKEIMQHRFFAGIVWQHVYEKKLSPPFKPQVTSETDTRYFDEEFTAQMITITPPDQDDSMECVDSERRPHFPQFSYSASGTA

[18] = biological target: Casein kinase II (Homo sapiens) (UniProt P67870+P68400+P19784); experiment: Percent residual activity, relative to control, of CK2 at 1 uM concentration of inhibitor in presence of 5 uM ATP; format: protein-complex assay; outline: as §1
[19] = biological target: MAP kinase-activated protein kinase 2 (Homo sapiens) (UniProt P49137); experiment: Percent residual activity, relative to control, of MAPKAP-K2 at 1 uM concentration of inhibitor in presence of 20 uM ATP; outline: as §1
[20] = biological target: Casein kinase I (Homo sapiens) (UniProt Q9HCP0+P78368+P48730+P49674+P48729); experiment: Percent residual activity, relative to control, of CK1 at 1 uM concentration of inhibitor in presence of 20 uM ATP; format: protein assay; outline: as §1
[21] = biological target: Mitogen-activated protein kinase 12 (Homo sapiens) (UniProt P53778); experiment: Percent residual activity, relative to control, of SAPK3/p38 gamma at 1 uM concentration of inhibitor in presence of 5 uM ATP; outline: as §1
Mitogen-activated protein kinase 12 (Homo sapiens), sequence (P53778 whole entry): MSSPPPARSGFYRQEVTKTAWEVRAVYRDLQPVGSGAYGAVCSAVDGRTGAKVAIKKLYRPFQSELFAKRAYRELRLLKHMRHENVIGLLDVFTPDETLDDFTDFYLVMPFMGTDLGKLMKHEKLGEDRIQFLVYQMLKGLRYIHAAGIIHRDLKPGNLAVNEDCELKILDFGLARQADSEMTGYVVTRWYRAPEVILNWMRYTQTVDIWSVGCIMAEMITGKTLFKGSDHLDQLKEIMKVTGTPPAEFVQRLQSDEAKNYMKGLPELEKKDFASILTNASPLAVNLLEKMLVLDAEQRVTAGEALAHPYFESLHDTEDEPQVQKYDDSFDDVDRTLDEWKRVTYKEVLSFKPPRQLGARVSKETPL

[22] = biological target: MAP kinase-interacting serine/threonine-protein kinase 1 (Homo sapiens) (UniProt Q9BUB5); experiment: Percent residual activity, relative to control, of MNK1 at 1 uM concentration of inhibitor in presence of 50 uM ATP; outline: as §1
[23] = biological target: Aurora kinase B (Homo sapiens) (UniProt Q96GD4); experiment: Percent residual activity, relative to control, of Aurora-B at 1 uM concentration of inhibitor in presence of 20 uM ATP; outline: as §1
Aurora kinase B (Homo sapiens), sequence (Q96GD4 whole entry): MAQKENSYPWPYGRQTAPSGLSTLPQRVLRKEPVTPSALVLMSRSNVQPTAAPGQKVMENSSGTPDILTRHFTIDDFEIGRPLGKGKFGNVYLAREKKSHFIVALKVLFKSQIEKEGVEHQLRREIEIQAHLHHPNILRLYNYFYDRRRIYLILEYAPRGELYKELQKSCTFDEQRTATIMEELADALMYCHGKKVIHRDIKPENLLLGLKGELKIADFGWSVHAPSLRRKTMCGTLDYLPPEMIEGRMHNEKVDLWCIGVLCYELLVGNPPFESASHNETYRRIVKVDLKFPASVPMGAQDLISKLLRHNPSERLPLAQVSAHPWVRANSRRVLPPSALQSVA

[24] = biological target: Mitogen-activated protein kinase 15 (Homo sapiens) (UniProt Q8TD08); experiment: Percent residual activity, relative to control, of ERK8 at 1 uM concentration of inhibitor in presence of 5 uM ATP; outline: as §1
Mitogen-activated protein kinase 15 (Homo sapiens), sequence (Q8TD08 whole entry): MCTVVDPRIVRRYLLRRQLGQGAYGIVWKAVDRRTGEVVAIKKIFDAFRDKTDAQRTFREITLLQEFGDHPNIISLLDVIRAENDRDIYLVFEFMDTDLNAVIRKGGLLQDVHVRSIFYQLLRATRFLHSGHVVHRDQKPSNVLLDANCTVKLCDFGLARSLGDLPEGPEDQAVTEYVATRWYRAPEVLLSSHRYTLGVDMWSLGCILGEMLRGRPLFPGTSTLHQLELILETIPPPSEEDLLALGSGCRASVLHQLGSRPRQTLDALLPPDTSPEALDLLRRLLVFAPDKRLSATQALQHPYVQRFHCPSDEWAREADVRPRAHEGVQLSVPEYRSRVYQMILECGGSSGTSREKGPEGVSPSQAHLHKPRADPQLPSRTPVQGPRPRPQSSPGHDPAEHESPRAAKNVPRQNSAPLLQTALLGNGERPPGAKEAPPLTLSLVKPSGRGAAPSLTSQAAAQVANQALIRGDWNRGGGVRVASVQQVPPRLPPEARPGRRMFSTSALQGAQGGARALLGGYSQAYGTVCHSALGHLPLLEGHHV

[25] = biological target: Inhibitor of nuclear factor kappa-B kinase subunit beta (Homo sapiens) (UniProt O14920); experiment: Percent residual activity, relative to control, of IKK beta at 1 uM concentration of inhibitor in presence of 5 uM ATP
Outline: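 Kinase panel assay run at an ATP concentration close to the kinase's Km. Inhibitor tested at 1 µM. Activity expressed as percent residual relative to control incubations without inhibitor, as the mean of duplicate determinations.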

3-phosphoinositide-dependent protein kinase 1 (Homo sapiens), sequence (O15530 whole entry): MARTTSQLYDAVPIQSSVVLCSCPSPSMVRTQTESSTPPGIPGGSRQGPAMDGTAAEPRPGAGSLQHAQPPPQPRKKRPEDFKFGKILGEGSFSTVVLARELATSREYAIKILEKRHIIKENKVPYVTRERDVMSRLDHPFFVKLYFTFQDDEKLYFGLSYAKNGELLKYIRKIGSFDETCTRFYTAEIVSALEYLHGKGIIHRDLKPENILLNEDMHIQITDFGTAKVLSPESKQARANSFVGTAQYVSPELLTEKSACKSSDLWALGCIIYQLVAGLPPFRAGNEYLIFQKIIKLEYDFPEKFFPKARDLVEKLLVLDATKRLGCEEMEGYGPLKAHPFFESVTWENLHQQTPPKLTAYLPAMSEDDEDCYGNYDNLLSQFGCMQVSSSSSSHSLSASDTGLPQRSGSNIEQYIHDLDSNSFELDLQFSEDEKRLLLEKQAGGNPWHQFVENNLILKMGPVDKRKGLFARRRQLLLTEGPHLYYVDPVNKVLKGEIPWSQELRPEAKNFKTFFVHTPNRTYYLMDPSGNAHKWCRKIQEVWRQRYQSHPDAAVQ

Question: With N=C(N)NCCC[C@@H](NC(=O)[C@@H](CCCNC(=N)N)NC(=O)[C@@H](CCCNC(=N)N)NC(=O)[C@@H](CCCNC(=N)N)NC(=O)[C@@H](CCCNC(=N)N)NC(=O)[C@@H](CCCNC(=N)N)NC(=O)CCCCCNC(=O)[C@H]1O[C@@H](n2cnc3c(N)ncnc32)[C@H](O)[C@@H]1O)C(N)=O as the compound, how does the Activity [1] read?
Answer: The Activity was 62%.

Question: And the Activity [2]?
Answer: Its Activity is 56%.

Question: And the Activity [3]?
Answer: Its Activity is 48%.

Question: And the Activity [4]?
Answer: Its Activity is 72%.

Question: And the IC50 [5]?
Answer: Its IC50 is 0.109 µM.

Question: And the Activity [6]?
Answer: Its Activity is 2%.

Question: What about the Activity [7] of the same compound?
Answer: Its Activity is 92%.

Question: And the Activity [8]?
Answer: The Activity was 40%.

Question: What about the Activity [9] of the same compound?
Answer: The Activity was 99%.

Question: What about the Activity [10] of the same compound?
Answer: The Activity was 70%.

Question: What about the Activity [11] of the same compound?
Answer: The Activity was 81%.

Question: And the Activity [12]?
Answer: Its Activity is 85%.

Question: And the Activity [13]?
Answer: The Activity was 14%.

Question: What about the Activity [14] of the same compound?
Answer: The Activity was 38%.

Question: And the Activity [15]?
Answer: The Activity was 77%.

Question: And the Activity [16]?
Answer: Its Activity is 7%.

Question: What about the Activity [17] of the same compound?
Answer: Its Activity is 2%.

Question: What about the Activity [18] of the same compound?
Answer: The Activity was 104%.

Question: What about the Activity [19] of the same compound?
Answer: The Activity was 85%.

Question: What about the Activity [20] of the same compound?
Answer: The Activity was 106%.

Question: And the Activity [21]?
Answer: The Activity was 111%.

Question: And the Activity [22]?
Answer: Its Activity is 102%.

Question: What about the Activity [23] of the same compound?
Answer: Its Activity is 103%.

Question: What about the Activity [24] of the same compound?
Answer: The Activity was 50%.

Question: And the Activity [25]?
Answer: Its Activity is 94%.

Reference: ChEMBL document CHEMBL1137240, “Conjugation of adenosine and hexa-(D-arginine) leads to a nanomolar bisubstrate-analog inhibitor of basophilic protein kinases” (J Med Chem, 2006)
